Converted amounts (≈) assume the structure as drawn.
Tests used:
Format in all cases: functional
Escherichia coli [1] = assay: Antibacterial activity against Escherichia coli ATCC 25922 after 24 hrs by cup plate method; conditions: ATCC 25922, 24 h
In short: (§1)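 Cup-plate MIC on Mueller Hinton agar plates containing the compound at 0 (control), 1, 2, 3, 5, 10, 15, 20, 30 and 40 (unit unclear), with compounds dissolved in DMF. Plates were read after 24 h and incubated further up to 72 h where needed. MIC is the lowest concentration giving no visible macroscopic growth.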

Candida albicans [2] = assay: Antifungal activity against Candida albicans MTCC 277 after 24 hrs by cup plate method; conditions: MTCC 277, 24 h; in short: as §1
Aspergillus niger [3] = assay: Antifungal activity against Aspergillus niger NCIM 545 after 48 hrs by agar cup plate method
In short: (§2)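 Fungal zone-of-inhibition test in Czapek Dox medium by the agar cup method, with compounds dissolved in DMF and griseofulvin in DMF as the reference. Plates were incubated at 28 ± 0.5 °C for 48 h. Activity was taken as the diameter of the zone of inhibited growth around the cup.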

Aspergillus niger [4] = assay: Antifungal activity against Aspergillus niger NCIM 545 after 24 hrs by cup plate method; conditions: NCIM 545, 24 h; in short: as §1
Bacillus subtilis [5] = assay: Antibacterial activity against Bacillus subtilis NCIM 2250 after 48 hrs by agar cup plate method
In short: (§3)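 Agar cup plate zone-of-inhibition assay on Mueller Hinton agar, with compounds dissolved in DMF and streptomycin in DMF as the reference. Plates were incubated at 37 ± 0.5 °C for 48 h. Inhibition was scored as the diameter of the growth-free zone around the cup.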

Escherichia coli [6] = assay: Antibacterial activity against Escherichia coli ATCC 25922 after 48 hrs by agar cup plate method; in short: as §3
Bacillus subtilis [7] = assay: Antibacterial activity against Bacillus subtilis NCIM 2250 after 24 hrs by cup plate method; conditions: NCIM 2250, 24 h; in short: as §1
Candida albicans [8] = assay: Antifungal activity against Candida albicans MTCC 277 after 48 hrs by agar cup plate method; in short: as §2

SMILES | MIC (Escherichia coli [1]) [µg/mL] | MIC (Candida albicans [2]) [µg/mL] | diameter of the inhibition zone (DIZ) (Aspergillus niger [3]) [mm] | MIC (Aspergillus niger [4]) [µg/mL] | diameter of the inhibition zone (DIZ) (Bacillus subtilis [5]) [mm] | diameter of the inhibition zone (DIZ) (Escherichia coli [6]) [mm] | MIC (Bacillus subtilis [7]) [µg/mL] | diameter of the inhibition zone (DIZ) (Candida albicans [8]) [mm]
CCOc1ccc2c(c1)cc(C(O)P(=O)(OCC)OCC)c1nnnn12 (configuration not stated) | 15 (≈ 39.4 µM) | 10 (≈ 26.3 µM) | 12.8 | 15 (≈ 39.4 µM) | 15.4 | 13.5 | 10 (≈ 26.3 µM) | 13.8
CCOP(=O)(OCC)C(OC(C)=O)c1cc2ccc(C)cc2n2nnnc12 (configuration not stated) | 15 (≈ 38.2 µM) | 10 (≈ 25.5 µM) | 15.2 | 10 (≈ 25.5 µM) | 14.1 | 13.2 | 10 (≈ 25.5 µM) | 13.4
CCOP(=O)(OCC)C(OC(C)=O)c1cc2cccc(OC)c2n2nnnc12 (configuration not stated) | 25 (≈ 61.2 µM) | 15 (≈ 36.7 µM) | 13.4 | 15 (≈ 36.7 µM) | 11.4 | 13.9 | 15 (≈ 36.7 µM) | 12.1
CCOP(=O)(OCC)C(O)c1cc2cc(OC)ccc2n2nnnc12 (configuration not stated) | 15 (≈ 40.9 µM) | 10 (≈ 27.3 µM) | 12.2 | 15 (≈ 40.9 µM) | 12.4 | 13.3 | 10 (≈ 27.3 µM) | 14.1
CCOP(=O)(OCC)C(O)c1cc2ccc(OC)cc2n2nnnc12 (configuration not stated) | 15 (≈ 40.9 µM) | 10 (≈ 27.3 µM) | 14.4 | 10 (≈ 27.3 µM) | 12 | 13.6 | 10 (≈ 27.3 µM) | 13.4
CCOP(=O)(OCC)C(OC(C)=O)c1cc2cc(OC)ccc2n2nnnc12 (configuration not stated) | 10 (≈ 24.5 µM) | 10 (≈ 24.5 µM) | 14.2 | 10 (≈ 24.5 µM) | 13.2 | 12.4 | 10 (≈ 24.5 µM) | 13.4
CCOP(=O)(OCC)C(OC(C)=O)c1cc2ccc(OC)cc2n2nnnc12 (configuration not stated) | 15 (≈ 36.7 µM) | 10 (≈ 24.5 µM) | 12.5 | 25 (≈ 61.2 µM) | 12.5 | 11.1 | 10 (≈ 24.5 µM) | 13.8
CCOc1ccc2c(c1)cc(C(OC(C)=O)P(=O)(OCC)OCC)c1nnnn12 (configuration not stated) | 10 (≈ 23.7 µM) | 10 (≈ 23.7 µM) | 14.5 | 10 (≈ 23.7 µM) | 12.1 | 13.8 | 10 (≈ 23.7 µM) | 14.1
CCOP(=O)(OCC)C(O)c1cc2cccc(OC)c2n2nnnc12 (configuration not stated) | 15 (≈ 40.9 µM) | 15 (≈ 40.9 µM) | 11.5 | 15 (≈ 40.9 µM) | 12.5 | 13.3 | 10 (≈ 27.3 µM) | 13.8
CCOP(=O)(OCC)C(O)c1cc2cccc(C)c2n2nnnc12 (configuration not stated) | 25 (≈ 71.4 µM) | 10 (≈ 28.5 µM) | 13.1 | 15 (≈ 42.8 µM) | 12.3 | 13.7 | 10 (≈ 28.5 µM) | 13
CCOP(=O)(OCC)C(O)c1cc2ccc(C)cc2n2nnnc12 (configuration not stated) | 15 (≈ 42.8 µM) | 10 (≈ 28.5 µM) | 13.2 | 15 (≈ 42.8 µM) | 13.6 | 12 | 10 (≈ 28.5 µM) | 13.8
CCOP(=O)(OCC)C(OC(C)=O)c1cc2cc(C)ccc2n2nnnc12 (configuration not stated) | 15 (≈ 38.2 µM) | 10 (≈ 25.5 µM) | 14.1 | 10 (≈ 25.5 µM) | 12 | 11.4 | 10 (≈ 25.5 µM) | 13.1
CCOP(=O)(OCC)C(OC(C)=O)c1cc2cccc(C)c2n2nnnc12 (configuration not stated) | 10 (≈ 25.5 µM) | 10 (≈ 25.5 µM) | 12.2 | 15 (≈ 38.2 µM) | 13.1 | 13.4 | 20 (≈ 51 µM) | 12.2
CCOP(=O)(OCC)C(O)c1cc2ccccc2n2nnnc12 (configuration not stated) | 20 (≈ 59.5 µM) | 10 (≈ 29.7 µM) | 12.1 | 15 (≈ 44.6 µM) | 12 | 13.4 | 10 (≈ 29.7 µM) | 13.6
CCOP(=O)(OCC)C(O)c1cc2cc(C)ccc2n2nnnc12 (configuration not stated) | 10 (≈ 28.5 µM) | 10 (≈ 28.5 µM) | 14.2 | 10 (≈ 28.5 µM) | 15.2 | 15 | 10 (≈ 28.5 µM) | 13.2
CCOP(=O)(OCC)C(O)c1cc2cccc(CC)c2n2nnnc12 (configuration not stated) | 20 (≈ 54.9 µM) | 10 (≈ 27.4 µM) | 14.2 | 10 (≈ 27.4 µM) | 14.5 | 16.2 | 10 (≈ 27.4 µM) | 13.4
CCOP(=O)(OCC)C(OC(C)=O)c1cc2cccc(CC)c2n2nnnc12 (configuration not stated) | 10 (≈ 24.6 µM) | 10 (≈ 24.6 µM) | 13.5 | 15 (≈ 36.9 µM) | 15.1 | 14.2 | 10 (≈ 24.6 µM) | 12.1
CCOP(=O)(OCC)C(OC(C)=O)c1cc2ccccc2n2nnnc12 (configuration not stated) | 10 (≈ 26.4 µM) | 10 (≈ 26.4 µM) | 13.4 | 20 (≈ 52.9 µM) | 11.2 | 12.5 | 15 (≈ 39.6 µM) | 14.2
COC1=CC(=O)C[C@@H](C)[C@]12Oc1c(Cl)c(OC)cc(OC)c1C2=O [GRISEOFULVIN] | – | 5 (≈ 14.2 µM) | 16.5 | 5 (≈ 14.2 µM) | – | – | – | 16.4
CN[C@@H]1[C@H](O[C@H]2[C@H](O[C@H]3[C@H](O)[C@@H](O)[C@H](N=C(N)N)[C@@H](O)[C@@H]3N=C(N)N)O[C@@H](C)[C@]2(O)C=O)O[C@@H](CO)[C@H](O)[C@H]1O [STREPTOMYCIN] | 5 (≈ 8.6 µM) | – | – | – | 16.4 | 16.2 | 5 (≈ 8.6 µM) | –
